Data: publication PMC3601665 (Molecular pharmaceutics, 2012)

What was measured:
[1] = tested on: pAkt (Ser-473) in LNCaP cells; assay: Western blot assay of Akt phosphorylation; assay type: cell-based; conditions: 2-μM drug, 100-ng/mL EGF, 30 min, serum-starved LNCaP
How it was run: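 Cells were lysed in buffer with protease inhibitors, and protein was quantified by BCA. Equal protein amounts were run on 10 % SDS-PAGE and transferred to nitrocellulose. Blots were probed for phospho-Akt (Ser-473) and total Akt, followed by HRP-conjugated secondary antibodies and chemiluminescent detection.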

[2] = tested on: LNCaP cells; assay: Cytotoxicity assay; assay type: cell-based; conditions: for selective cytotoxicity: LNCaP versus DU145 and PC3; for IC50: read-out: IC50 (Mean ± SE), LNCaP, PSMA positive, PTEN-deficient, 72 h, n=6
How it was run: (§1)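 DU145 and LNCaP were grown in RPMI-1640 and PC3 in F-12K, all with 10 % FBS. Cells were seeded at 5,000 per well. After 12 h, test compound (free or micelle-loaded) in PBS was added at 0, 0.1, 1, 5, 10, 50 or 100 μM. PBS and TCA served as negative and positive controls. After 72 h, 55-μM resazurin solution was added for 4 h at 37 °C, then resorufin fluorescence was read (ex 560/em 590 nm). IC50 was taken as the midpoint between controls on each plate.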

[3] = tested on: DU145 cells; assay: Cytotoxicity assay; assay type: cell-based; conditions: read-out: IC50 (Mean ± SE); DU145, PSMA negative, 72 h, n=6
How it was run: as §1

[4] = tested on: PC3 cells; assay: Cytotoxicity assay; assay type: cell-based; conditions: read-out: IC50 (Mean ± SE); PC3, PSMA negative, 72 h, n=6
How it was run: as §1

[5] = tested on: cell growth; conditions: cited from earlier work

SMILES | phosphorylation of Akt (Ser473) [1] | selective cytotoxicity [2] | IC50 [2] | IC50 [3] | IC50 [4] | concentration at which cell growth is significantly inhibited [5]
Cc1cc(C(C)N(CCO)c2ccccc2)c2nc(N3CCOCC3)cc(=O)n2c1 (centres unmarked) [BL05] | inhibited phosphorylation of Akt | selective cytotoxicity to LNCaP cells | 4.04 ± 0.11 µM | 32.4 ± 0.67 µM | 23.4 ± 0.74 µM | 
CC1(C)C(=CC=C2CCCC(C=CC3=[N+](CCCCS(=O)(=O)[O-])c4ccc5ccccc5c4C3(C)C)=C2Cl)N(CCCCS(=O)(=O)[O-])c2ccc3ccccc3c21.[Na+] [IR-820] |  |  |  |  |  | greater than 5 μM
Cc1cc(C(C)Nc2ccccc2)c2nc(N3CCOCC3)cc(=O)n2c1 (centres unmarked) [TGX-221] | inhibited phosphorylation of Akt | selective cytotoxicity to LNCaP cells | 3.98 ± 0.18 µM | 35.6 ± 0.12 µM | 18.2 ± 0.85 µM | 
